Source: ChEMBL document CHEMBL1123250, “Chloroalanyl antibiotic peptides: antagonism of their antimicrobial effects by L-alanine and L-alanyl peptides in gram-negative bacteria” (1986)
Values after ≈ are worked out from the molar mass of the structure shown. Values joined by “and” are separate entries in the source; they are usually repeats but may differ in a detail not shown here. Equal values may be shown once.

Tests used:
[1] = biological target: Alanine racemase, biosynthetic (Escherichia coli K-12) (UniProt P0A6B4); assay: (§1) Compound was tested for enzyme activity at a concentration of 100 ug/mL against alanine racemase; per mg of protein
Chain of Alanine racemase, biosynthetic (Escherichia coli K-12) (P0A6B4 whole entry): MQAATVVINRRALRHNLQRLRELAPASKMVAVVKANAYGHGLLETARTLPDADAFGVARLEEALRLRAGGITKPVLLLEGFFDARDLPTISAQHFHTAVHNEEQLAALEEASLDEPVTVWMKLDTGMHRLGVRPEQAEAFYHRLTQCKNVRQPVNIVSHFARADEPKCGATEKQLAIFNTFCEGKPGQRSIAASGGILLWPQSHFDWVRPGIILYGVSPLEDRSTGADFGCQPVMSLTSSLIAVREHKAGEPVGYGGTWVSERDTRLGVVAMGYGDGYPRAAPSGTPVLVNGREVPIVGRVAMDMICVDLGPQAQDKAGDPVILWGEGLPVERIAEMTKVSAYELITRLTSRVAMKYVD
Method in brief: (§2)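 E. coli JSR-0 was grown at 37 °C in Davis-Mingioli medium with Met and Pro (50 µg/mL each) and Leu, Ile and Val (100 µg/mL each), plus 5% sucrose or 500 µg/mL L-Ala. Agent was added at about 100 Klett units, with 30 min more shaking. Cells were washed in phosphate/EDTA/PLP buffer pH 8.0 and sonicated. D→L racemase was coupled to L-alanine dehydrogenase (10 mM D-Ala, 5 mM NAD+, CHES pH 9.0, 37 °C), reading NADH at 340 nm.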

[2] = biological target: Alanine racemase, biosynthetic (Escherichia coli K-12) (UniProt P0A6B4); assay: as §1; method in brief: as §2; remark: listed apart in the source
Escherichia coli [3] = assay: Compound was tested for antibacterial activity at a concentration of 50 ug/mL against Escherichia coli ATCC; format: functional
Method in brief: (§3)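 Agar dilution in defined peptide susceptibility agar with L-Ala or L-Ala-L-Ala added at 25, 50, 100 or 500 µg/mL, and peptide in serial 2-fold dilutions. Inocula were grown overnight in the liquid susceptibility medium and diluted to about 1 x 10^7 cfu/mL, then replicator-spotted. Plates were incubated overnight at 37 °C. MIC was the lowest concentration allowing fewer than 10 colonies at 16-18 h.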

Escherichia coli [4] = assay: Compound was tested for antibacterial activity at a concentration of 50 ug/mL against Escherichia coli JSR-O; format: functional; method in brief: as §3
Escherichia coli [5] = assay: Compound was tested for antibacterial activity at a concentration of 500 ug/mL against Escherichia coli ATCC; format: functional; method in brief: as §3
Escherichia coli [6] = assay: Compound was tested for antibacterial activity at a concentration of 500 ug/mL against Escherichia coli JSR-O; format: functional; method in brief: as §3
Escherichia coli [7] = assay: Compound was tested for antibacterial activity against Escherichia coli; format: functional
Method in brief: (§4)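 Agar dilution MIC on defined peptide susceptibility agar. Inoculum made by growing overnight in liquid peptide susceptibility medium, then diluting to about 1 × 10^7 cfu/mL. Applied by Steers replicator to plates carrying serial 2-fold peptide dilutions. Incubated overnight at 37 °C. MIC = lowest concentration allowing growth of fewer than 10 colonies after 16-18 h.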

Escherichia coli [8] = assay: Compound was tested for antibacterial activity against Escherichia coli JSR-O at a concentration of 25 ug/mL; format: functional; method in brief: as §3
Escherichia coli [9] = assay: Compound was tested for antibacterial activity at a concentration of 100 ug/mL against Escherichia coli JSR-O; format: functional; method in brief: as §3
Escherichia coli [10] = assay: (§5) Compound was tested for antibacterial activity at a concentration of 25 ug/mL against Escherichia coli ATCC; format: functional; method in brief: as §3
Escherichia coli [11] = assay: (§6) Compound was tested for antibacterial activity at a concentration of 25 ug/mL against Escherichia coli JSR-O; format: functional; method in brief: as §3
Escherichia coli [12] = assay: as §6; format: functional; method in brief: as §3; remark: listed apart in the source
Klebsiella aerogenes [13] = assay: Compound was tested for antibacterial activity against Enterobacter aerogenes at a concentration of 25 ug/mL; format: functional; method in brief: as §3
Klebsiella aerogenes [14] = assay: (§7) Compound was tested for antibacterial activity at a concentration of 25 ug/mL against Enterobacter aerogenes; format: functional; method in brief: as §3
Klebsiella aerogenes [15] = assay: as §7; format: functional; method in brief: as §3; remark: listed apart in the source
Klebsiella aerogenes [16] = assay: Compound was tested for antibacterial activity at a concentration of 50 ug/mL against Enterobacter aerogenes; format: functional; method in brief: as §3
Enterobacter cloacae [17] = assay: Compound was tested for antibacterial activity at a concentration of 25 ug/mL against Enterobacter cloacae; format: functional; method in brief: as §3
Enterobacter cloacae [18] = assay: Compound was tested for antibacterial activity at a concentration of 50 ug/mL against Enterobacter cloacae; format: functional; method in brief: as §3
Enterobacter cloacae [19] = assay: Compound was tested for antibacterial activity at a concentration of 500 ug/mL against Enterobacter cloacae; format: functional; method in brief: as §3
Shigella flexneri [20] = assay: Compound was tested for antibacterial activity against Shigella flexneri; format: functional; method in brief: as §4
Shigella flexneri [21] = assay: Compound was tested for antibacterial activity against Shigella flexneri at a concentration of 25 ug/mL; format: functional; method in brief: as §3
Shigella flexneri [22] = assay: (§8) Compound was tested for antibacterial activity at a concentration of 25 ug/mL against Shigella flexneri; format: functional; method in brief: as §3
Shigella flexneri [23] = assay: as §8; format: functional; method in brief: as §3; remark: listed apart in the source
Shigella flexneri [24] = assay: Compound was tested for antibacterial activity at a concentration of 50 ug/mL against Shigella flexneri; format: functional; method in brief: as §3
Shigella flexneri [25] = assay: Compound was tested for antibacterial activity at a concentration of 500 ug/mL against Shigella flexneri; format: functional; method in brief: as §3
Staphylococcus aureus [26] = assay: (§9) Compound was tested for antibacterial activity at a concentration of 25 ug/mL against Staphylococcus aureus; format: functional; method in brief: as §3
Staphylococcus aureus [27] = assay: as §9; format: functional; method in brief: as §3; remark: listed apart in the source
Staphylococcus aureus [28] = assay: Compound was tested for antibacterial activity at a concentration of 50 ug/mL against Staphylococcus aureus; format: functional; method in brief: as §3
Enterococcus faecalis [29] = assay: Compound was tested for antibacterial activity at a concentration of 100 ug/mL against Streptococcus faecalis; format: functional; method in brief: as §3
Enterococcus faecalis [30] = assay: (§10) Compound was tested for antibacterial activity at a concentration of 25 ug/mL against Streptococcus faecalis; format: functional; method in brief: as §3
Enterococcus faecalis [31] = assay: as §10; format: functional; method in brief: as §3; remark: listed apart in the source
Enterococcus faecalis [32] = assay: Compound was tested for antibacterial activity at a concentration of 50 ug/mL against Streptococcus faecalis; format: functional; method in brief: as §3
Streptococcus agalactiae = assay: Compound was tested for antibacterial activity against Streptococcus agalactiae; format: functional
Method in brief: (§11)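 Inoculum made from colonies grown overnight on chocolate or blood agar, resuspended in liquid medium to 10' cfu/mL. Applied by Steers replicator to serial 2-fold peptide dilutions. Incubated overnight at 37 °C under 7% CO2. MIC = lowest concentration giving fewer than 10 colonies at 16-18 h.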

[33] = test system: Staphylococcus epidermidis; assay: Compound was tested for antibacterial activity at a concentration of 50 ug/mL against Staphylococcus epidermidis; format: functional; method in brief: as §3
Streptococcus pyogenes = assay: Compound was tested for antibacterial activity against Streptococcus pyogenes; format: functional; method in brief: as §11
[34] = test system: Staphylococcus epidermidis; assay: (§12) Compound was tested for antibacterial activity at a concentration of 25 ug/mL against Staphylococcus epidermidis; format: functional; method in brief: as §3
[35] = test system: Staphylococcus epidermidis; assay: as §12; format: functional; method in brief: as §3; remark: listed apart in the source
Enterococcus faecalis [36] = assay: Compound was tested for antibacterial activity against Streptococcus faecalis at a concentration of 25 ug/mL; format: functional; method in brief: as §3
Escherichia coli [37] = assay: Compound was tested for enzyme activity at a concentration of 100 ug/mL against transaminase B; per mg of protein
Method in brief: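 E. coli JSR-0 was grown at 37 °C in supplemented Davis-Mingioli medium (Met and Pro; Leu, Ile and Val), with sucrose or L-Ala in some cultures. Agent was added at about 100 Klett units and cells harvested after 30 min. The sonicated homogenate was run with Tris pH 7.8, pyridoxal phosphate and α-ketoglutarate; L-valine started transamination at 37 °C. Timed aliquots were derivatised with 2,4-DNPH, and α-ketoisovalerate hydrazone was read at A430 against a standard curve.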

Enterococcus faecalis [38] = assay: Compound was tested for antibacterial activity at a concentration of 500 ug/mL against Streptococcus faecalis; format: functional; method in brief: as §3
Staphylococcus aureus [39] = assay: (§13) Compound was tested for antibacterial activity against Staphylococcus aureus at a concentration of 25 ug/mL; format: functional; method in brief: as §3
[40] = test system: Staphylococcus epidermidis; assay: as §13; format: functional; method in brief: as §3
Escherichia coli [41] = assay: as §5; format: functional; method in brief: as §3; remark: listed apart in the source
Klebsiella aerogenes [42] = assay: Compound was tested for antibacterial activity at a concentration of 500 ug/mL against Enterobacter aerogenes; format: functional; method in brief: as §3

N[C@@H](CCl)C(=O)N[C@@H](CCl)C(=O)O
Activity [1]: 0.85 µM/min | Activity [2]: 0.19 µM/min | MIC (Escherichia coli [3]): > 100 µg/mL | MIC (Escherichia coli [4]): > 100 µg/mL | MIC (Escherichia coli [5]): > 100 µg/mL | MIC (Escherichia coli [6]): > 100 µg/mL | MIC (Escherichia coli [7]): 12.5 µg/mL (≈ 54.6 µM) | MIC (Escherichia coli [8]): 3.12 µg/mL (≈ 13.6 µM) | MIC (Escherichia coli [9]): >100 µg/mL | MIC (Escherichia coli [9]; Escherichia coli, read-out: MIC): 50 µg/mL (≈ 218 µM) | MIC (Escherichia coli [10]): > 100 µg/mL | MIC (Escherichia coli [11]): > 100 µg/mL | MIC (Escherichia coli [12]): 6.25 µg/mL (≈ 27.3 µM) | MIC (Klebsiella aerogenes [13]): 6.25 µg/mL (≈ 27.3 µM) | MIC (Klebsiella aerogenes [14]): > 100 µg/mL | MIC (Klebsiella aerogenes [15]): 12.5 µg/mL (≈ 54.6 µM) | MIC (Klebsiella aerogenes [16]): > 100 µg/mL | MIC (Enterobacter cloacae [17]): > 100 µg/mL | MIC (Enterobacter cloacae [18]): > 100 µg/mL | MIC (Enterobacter cloacae [19]): > 100 µg/mL | MIC (Shigella flexneri [20]): 3.25 µg/mL (≈ 14.2 µM) | MIC (Shigella flexneri [21]): 1.56 µg/mL (≈ 6.81 µM) | MIC (Shigella flexneri [22]): > 100 µg/mL | MIC (Shigella flexneri [23]): 3.12 µg/mL (≈ 13.6 µM) | MIC (Shigella flexneri [24]): > 100 µg/mL | MIC (Shigella flexneri [25]): > 100 µg/mL | MIC (Staphylococcus aureus [26]): 0.39 µg/mL (≈ 1.7 µM) | MIC (Staphylococcus aureus [27]): 0.05 µg/mL (≈ 0.218 µM) | MIC (Staphylococcus aureus [28]): 6.25 µg/mL (≈ 27.3 µM) | MIC (Enterococcus faecalis [29]): > 100 µg/mL | MIC (Enterococcus faecalis [30]): > 100 µg/mL | MIC (Enterococcus faecalis [31]): > 100 µg/mL | MIC (Enterococcus faecalis [32]): > 100 µg/mL | MIC (Streptococcus agalactiae): 1.56 µg/mL (≈ 6.81 µM) | MIC [33]: 6.25 µg/mL (≈ 27.3 µM) | MIC (Streptococcus pyogenes): 3.12 µg/mL (≈ 13.6 µM) | MIC [34]: 0.39 µg/mL (≈ 1.7 µM) | MIC [35]: 0.05 µg/mL (≈ 0.218 µM) | MIC (Enterococcus faecalis [36]): > 100 µg/mL | Activity (Escherichia coli [37]): 0.13 µM/min and 0.11 µM/min | MIC (Enterococcus faecalis [38]): > 100 µg/mL | MIC (Staphylococcus aureus [39]): 0.05 µg/mL (≈ 0.218 µM) | MIC [40]: 0.05 µg/mL (≈ 0.218 µM) | MIC (Escherichia coli [41]): 3.12 µg/mL (≈ 13.6 µM) | MIC (Klebsiella aerogenes [42]): > 100 µg/mL
